Source: ChEMBL document CHEMBL3046200, “5-(2,6-difluorobenzyl)oxymethyl-5-methyl-3-(3-methylthiophen-2-yl)- 1,2-isoxazoline as a useful rice herbicide” (J Agric Food Chem, 2005)
Values after ≈ are worked out from the molar mass of the structure shown. Active and inactive are the calls of the source. No cut-off for these calls is given here.

What was measured:
[1] = system: Ludwigia prostrata; assay: Herbicidal activity against Ludwigia prostrata assessed as visual damage 125 g/ha measured after 3 weeks; assay type: functional, organism-based
In short: (§1)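 Flooded greenhouse pot test with soil of 1.5% total carbon, pH 5.6. Eight annual weed species sown at 0.5–1.0 cm in one pot, under 3 cm water at 28–33 °C day and 20–26 °C night. Compound in acetone/water (50/50 v/v) added gently to the water surface at the stated rate 5 days after transplanting.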

[2] = system: Ludwigia prostrata; assay: Herbicidal activity against Ludwigia prostrata assessed as visual damage 250 g/ha measured after 3 weeks; assay type: functional, organism-based; in short: as §1
[3] = system: Ludwigia prostrata; assay: Herbicidal activity against Ludwigia prostrata assessed as visual damage 500 g/ha measured after 3 weeks; assay type: functional, organism-based; in short: as §1
[4] = system: Ludwigia prostrata; assay: Herbicidal activity against Ludwigia prostrata assessed as visual damage 1000 g/ha measured after 3 weeks; assay type: functional, organism-based; in short: as §1
[5] = system: Cyperus difformis; assay: Herbicidal activity against Cyperus difformis assessed as visual damage 62.5 g/ha measured after 3 weeks; assay type: functional, organism-based; in short: as §1
[6] = system: Cyperus difformis; assay: Herbicidal activity against Cyperus difformis assessed as visual damage 125 g/ha measured after 3 weeks; assay type: functional, organism-based; in short: as §1
[7] = system: Cyperus difformis; assay: Herbicidal activity against Cyperus difformis assessed as visual damage 250 g/ha measured after 3 weeks; assay type: functional, organism-based; in short: as §1
[8] = system: Cyperus difformis; assay: Herbicidal activity against Cyperus difformis assessed as visual damage 500 g/ha measured after 3 weeks; assay type: functional, organism-based; in short: as §1
[9] = system: Cyperus difformis; assay: Herbicidal activity against Cyperus difformis assessed as visual damage 1000 g/ha measured after 3 weeks; assay type: functional, organism-based; in short: as §1
[10] = system: Murdannia keisak; assay: Herbicidal activity against Murdannia keisak assessed as visual damage 62.5 g/ha measured after 3 weeks; assay type: functional, organism-based; in short: as §1
[11] = system: Murdannia keisak; assay: Herbicidal activity against Murdannia keisak assessed as visual damage 125 g/ha measured after 3 weeks; assay type: functional, organism-based; in short: as §1
[12] = system: Murdannia keisak; assay: Herbicidal activity against Murdannia keisak assessed as visual damage 250 g/ha measured after 3 weeks; assay type: functional, organism-based; in short: as §1
[13] = system: Rotala indica; assay: Herbicidal activity against Rotala indica assessed as visual damage 125 g/ha measured after 3 weeks; assay type: functional, organism-based; in short: as §1
[14] = system: Rotala indica; assay: Herbicidal activity against Rotala indica assessed as visual damage 250 g/ha measured after 3 weeks; assay type: functional, organism-based; in short: as §1
[15] = system: Rotala indica; assay: Herbicidal activity against Rotala indica assessed as visual damage 500 g/ha measured after 3 weeks; assay type: functional, organism-based; in short: as §1
[16] = system: Rotala indica; assay: Herbicidal activity against Rotala indica assessed as visual damage 1000 g/ha measured after 3 weeks; assay type: functional, organism-based; in short: as §1
[17] = system: Pontederia vaginalis; assay: Herbicidal activity against Monochoria vaginalis assessed as visual damage 125 g/ha measured after 3 weeks; assay type: functional, organism-based; in short: as §1
[18] = system: Pontederia vaginalis; assay: Herbicidal activity against Monochoria vaginalis assessed as visual damage 250 g/ha measured after 3 weeks; assay type: functional, organism-based; in short: as §1
[19] = system: Pontederia vaginalis; assay: Herbicidal activity against Monochoria vaginalis assessed as visual damage 500 g/ha measured after 3 weeks; assay type: functional, organism-based; in short: as §1
[20] = system: Pontederia vaginalis; assay: Herbicidal activity against Monochoria vaginalis assessed as visual damage 1000 g/ha measured after 3 weeks; assay type: functional, organism-based; in short: as §1
[21] = system: Schoenoplectiella juncoides; assay: Herbicidal activity against Schoenoplectiella juncoides assessed as visual damage 62.5 g/ha measured after 3 weeks; assay type: functional, organism-based; in short: as §1
[22] = system: Schoenoplectiella juncoides; assay: Herbicidal activity against Schoenoplectiella juncoides assessed as visual damage 125 g/ha measured after 3 weeks; assay type: functional, organism-based; in short: as §1
[23] = system: Schoenoplectiella juncoides; assay: Herbicidal activity against Schoenoplectiella juncoides assessed as visual damage 250 g/ha measured after 3 weeks; assay type: functional, organism-based; in short: as §1
[24] = system: Echinochloa oryzicola; assay: Herbicidal activity against Echinochloa oryzicola assessed as visual damage 125 g/ha measured after 3 weeks; assay type: functional, organism-based; in short: as §1
[25] = system: Echinochloa oryzicola; assay: Herbicidal activity against Echinochloa oryzicola assessed as visual damage 250 g/ha measured after 3 weeks; assay type: functional, organism-based; in short: as §1
[26] = system: Echinochloa oryzicola; assay: Herbicidal activity against Echinochloa oryzicola assessed as visual damage 500 g/ha measured after 3 weeks; assay type: functional, organism-based; in short: as §1
[27] = system: Echinochloa oryzicola; assay: Herbicidal activity against Echinochloa oryzicola assessed as visual damage 1000 g/ha measured after 3 weeks; assay type: functional, organism-based; in short: as §1
[28] = system: Oryza sativa; assay: Toxicity in transplanted Oryza sativa (rice) assessed as visual damage 62.5 g/ha measured after 5 days after transplanting; assay type: organism-based; details: in vivo, 120 h
In short: (§2)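 Transplanted rice grown in flooded greenhouse pots (3 cm water; 28–33 °C day, 20–26 °C night; soil 1.5% total carbon, pH 5.6). Compound in acetone/water (50/50 v/v) applied to the water surface at the stated rate 5 days after transplanting. Injury scored visually on a 0–100 scale.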

[29] = system: Oryza sativa; assay: Toxicity in transplanted Oryza sativa (rice) assessed as visual damage 125 g/ha measured after 5 days after transplanting; assay type: organism-based; details: in vivo, 120 h; in short: as §2
[30] = system: Oryza sativa; assay: Toxicity in transplanted Oryza sativa (rice) assessed as visual damage 250 g/ha measured after 5 days after transplanting; assay type: organism-based; details: in vivo, 120 h; in short: as §2
[31] = system: Oryza sativa; assay: Toxicity in transplanted Oryza sativa (rice) assessed as visual damage 500 g/ha measured after 5 days after transplanting; assay type: organism-based; details: in vivo, 120 h; in short: as §2
[32] = system: Oryza sativa; assay: Toxicity in transplanted Oryza sativa (rice) assessed as visual damage 1000 g/ha measured after 5 days after transplanting; assay type: organism-based; details: in vivo, 120 h; in short: as §2
[33] = Genotoxicity in Cricetulus griseus lung fibroblast assessed as mutation; assay type: toxicity, cell-based; details: chinese hamster
In short: (§3)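 CHL (Chinese hamster lung fibroblast) cells kept in minimum essential medium with 5% fetal bovine serum. Harvested with 0.2% trypsin, seeded onto 50-mm dishes, and grown at 37 °C in humidified 5% CO₂/95% air.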

[34] = Genotoxicity inCricetulus griseus lung fibroblast assessed as chromosome aberration; assay type: toxicity, cell-based, Cricetulus griseus; details: chinese hamster; in short: as §3
[35] = Aquatic toxicity in Oryzias latipes (Japanese medaka); assay type: organism-based; details: in vivo, other: aquatic exposure
In short: (§4)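 Aquatic acute toxicity, given as LC50 in mg/L of test water.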

[36] = Aquatic toxicity in Daphnia magna; assay type: organism-based; details: in vivo, other: aquatic exposure; in short: as §4
[37] = Acute toxicity in Mus musculus (mouse); assay type: organism-based; details: in vivo
In short: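 Acute toxicity in mice, given as LD50 in mg/kg.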

[38] = system: Echinochloa crus-galli; assay: Herbicidal activity against 4 leaf stage Echinochloa crus-galli (barnyard grass) (barnyardgrass) at 250 g/ha; assay type: functional, organism-based
[39] = system: Echinochloa crus-galli; assay: Herbicidal activity against 2 to 3 leaf stage Echinochloa crus-galli (barnyard grass) (barnyardgrass) at 62.5 g/ha; assay type: functional, organism-based
[40] = system: Ludwigia prostrata; assay: Herbicidal activity against Ludwigia prostrata assessed as visual damage 62.5 g/ha measured after 3 weeks; assay type: functional, organism-based; in short: as §1

## Cc1ccsc1C1=NOC(C)(COCc2c(F)cccc2F)C1 (stereo not given)
[1]
  Activity: Active
[2]
  Activity: Active
[3]
  Activity: Active
[4]
  Activity: Active
[5]
  Activity: Active
[6]
  Activity: Active
[7]
  Activity: Active
[8]
  Activity: Active
[9]
  Activity: Active
[10]
  Activity: inactive
[11]
  Activity: inactive
[12]
  Activity: inactive
[13]
  Activity: Active
[14]
  Activity: Active
[15]
  Activity: Active
[16]
  Activity: Active
[17]
  Activity: Active
[18]
  Activity: Active
[19]
  Activity: Active
[20]
  Activity: Active
[21]
  Activity: inactive
[22]
  Activity: inactive
[23]
  Activity: inactive
[24]
  Activity: Active
[25]
  Activity: Active
[26]
  Activity: Active
[27]
  Activity: Active
[28]
  Activity: Non-toxic
[29]
  Activity: Non-toxic
[30]
  Activity: Non-toxic
[31]
  Activity: Non-toxic
[32]
  Activity: Non-toxic
[33]
  Activity: Non-toxic
[34]
  Activity: Non-toxic
[35]
  LC50: 1.9 µg/mL (≈ 5.63 µM)
[36]
  LC50: 2.7 µg/mL (≈ 8 µM)
[37]
  LD50: 5000 mg/kg
[38]
  Activity: Active
[39]
  Activity: Active
[40]
  Activity: Active
